System: not listed separately
Assay: (§1) Antiviral activity against Influenza A virus (H1N1) harboring PR8-GLuc infected in human A549 cells assessed as reduction in virus-induced cytopathic effect treated post viral infection for 1 hr by luciferase reporter gene assay
Format: functional, cell-based, H1N1 subtype
Details: A549, 1 h
Outline: (§2)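 A549 cells seeded 40,000/well, incubated overnight 37 °C 5% CO2, then infected with PR8-GLuc (H1N1) at 0.1 MOI for 1 h; unbound virus removed by two acidic (PBS pH 2.2) and three neutral (PBS pH 7.4) washes. Initial screen at one concentration below maximum non-toxic concentration; those reaching 50% inhibition retested in dose response for EC50 and EC90.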

**Q.** For `O=C(O)[C@H]1C2C=CC(C2)[C@@H]1Nc1nc(-c2c[nH]c3ncc(F)cc23)ncc1F` (stereo partly drawn), which EC50 is on record?
**A.** 50 nM

**Q.** For `O=C(O)[C@H]1C2C=CC(CC2)[C@@H]1Nc1nc(-c2c[nH]c3ncc(F)cc23)ncc1F` (stereo partly drawn), which EC50 is on record?
**A.** 7 nM

**Q.** Which EC50 does the source give for `O=C(O)C12CC3CC(CC(Nc4nc(-c5c[nH]c6ncc(F)cc56)ncc4F)(C3)C1)C2` here?
**A.** 950 nM

**Q.** For `O=C(O)[C@H]1C2C=CC(CC2)[C@@H]1Nc1nc(-c2n[nH]c3ncc(F)cc23)nc2ccsc12` (stereo partly drawn), which EC50 is on record?
**A.** 42 nM

**Q.** With `Cc1csc2c(N[C@H]3C4C=CC(CC4)[C@@H]3C(=O)O)nc(-c3c[nH]c4ncc(F)cc34)nc12` (stereo partly drawn) as the molecule, how does the EC50 read?
**A.** 29 nM

**Q.** With `O=C(O)[C@H]1C2C=CC(CC2)[C@@H]1Nc1nc(-c2c[nH]c3ncc(F)cc23)nc2sccc12` (stereo partly drawn) as the molecule, how does the EC50 read?
**A.** 6.5 nM

**Q.** Which EC50 does the source give for `O=C(O)[C@H]1C2C=CC(CC2)[C@@H]1c1nnc2c(F)cnc(-c3c[nH]c4ncc(F)cc34)n12` (stereo partly drawn) here?
**A.** > 40000 nM

**Q.** For `Cc1cc2nc(-c3c[nH]c4ncc(F)cc34)nc(N[C@H]3C4C=CC(CC4)[C@@H]3C(=O)O)c2s1` (stereo partly drawn), which EC50 is on record?
**A.** 27 nM

**Q.** With `O=C(O)[C@H]1C2C=CC(CC2)[C@@H]1Nc1nc(-c2c[nH]c3ncc(F)cc23)nc2ccsc12` (stereo partly drawn) as the molecule, how does the EC50 read?
**A.** 17 nM

**Q.** For `Cn1cnc2c(N[C@H]3C4C=CC(CC4)[C@@H]3C(=O)O)nc(-c3c[nH]c4ncc(F)cc34)nc21` (stereo partly drawn), which EC50 is on record?
**A.** 400 nM

**Q.** With `Cn1cnc2nc(-c3c[nH]c4ncc(F)cc34)nc(N[C@H]3C4C=CC(CC4)[C@@H]3C(=O)O)c21` (stereo partly drawn) as the molecule, how does the EC50 read?
**A.** > 10000 nM

**Q.** Which EC50 does the source give for `O=C(O)[C@H]1C2CCC(CC2)[C@@H]1Nc1nc(-c2c[nH]c3ncc(F)cc23)ncc1F` [PIMODIVIR] here?
**A.** 4 nM

**Q.** With `O=C(O)[C@H]1C2CCC(C3CC32)[C@@H]1Nc1nc(-c2c[nH]c3ncc(F)cc23)ncc1F` (stereo partly drawn) as the molecule, how does the EC50 read?
**A.** 50 nM

**Q.** With `O=C(O)[C@H]1C2C=CC(CC2)[C@@H]1Nc1nc(-c2n[nH]c3ncc(F)cc23)ncc1F` (stereo partly drawn) as the molecule, how does the EC50 read?
**A.** 16 nM

**Q.** With `O=C(O)[C@H]1C2C=CC(CC2)[C@@H]1Nc1cc2nncn2c(-c2c[nH]c3ncc(F)cc23)n1` (stereo partly drawn) as the molecule, how does the EC50 read?
**A.** 680 nM

**Q.** Which EC50 does the source give for `O=C(O)[C@H]1C2C=CC(CC2)[C@@H]1Nc1nc2cnc(-c3c[nH]c4ncc(F)cc34)nc2s1` (stereo partly drawn) here?
**A.** > 100000 nM

**Q.** With `O=C(O)[C@H]1C2C=CC(CC2)[C@@H]1Nc1nc(-c2n[nH]c3ncc(F)cc23)nc2sccc12` (stereo partly drawn) as the molecule, how does the EC50 read?
**A.** 12 nM

System: H1N1 subtype
Assay: as §1
Format: functional, cell-based
Details: not given
Outline: as §2

**Q.** Which EC90 does the source give for `O=C(O)[C@H]1C2CCC(CC2)[C@@H]1Nc1nc(-c2c[nH]c3ncc(F)cc23)ncc1F` [PIMODIVIR] here?
**A.** 27 nM

— ChEMBL document CHEMBL4396965
